About 460 (18%) of roughly 2,500 compounds were called active.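 The calls were made as follows: active = mean activation above a cutoff of low control average plus 3 SD from the earlier screen (cut at about 12% in these data); inactive = the rest.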 A selection follows.
Test: IANBD-channel fluorescence artefacts in buffer – biochemical, artefact control for cardiac RTF calcium sensitizer project, confirmation (AID 504382)
Conditions: IANBD fluorescence interference counterscreen, EC20 Ca2+, at 7.2 µM, active compounds read high, scaled: EC20 calcium 0, EC100 calcium 100
Procedure, shortened: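 timing = compound incubation 15 min at 25 °C before fluorescence reading | technique = fluorescence at 480 nm excitation, 540 nm emission | evaluation = interference relative to controls | replication = triplicate wells per compound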

Row | SMILES | fluorescence artifact activation
1 | COCCn1c(SCC#N)nnc1-c1ccc([N+](=O)[O-])cc1 | -0.11% (inactive)
2 | COc1ccc2c(c1)c(/C=C/c1cc[n+](C)cc1)cn2C | 0.08% (inactive)
3 | CC(C)c1ccc(N2C(=O)/C(=C/N(C)C)SC2=S)cc1 | 18.9% (active)
4 | CCOC(=O)COc1c(Cl)cc(C2NC(=S)NC(c3ccccc3)=C2C(C)=O)cc1OC (configuration not stated) | 6.87% (inactive)
5 | CN(C)c1ccc(NC2=C([N+](=O)[O-])CS(=O)(=O)C2)cc1 | 3.15% (inactive)
6 | CCc1ccc(C2C(C#N)=C(N)SC(N)=C2C#N)s1 | 0.05% (inactive)
7 | O=C(NCC1CCCO1)c1c(O)nc2sccn2c1=O (configuration not stated) | 1.06% (inactive)
8 | O=C(COC(=O)C1CCC1)NCc1ccccc1 | 82.9% (active)
9 | O=C1CC(/C=C/c2ccco2)=Nc2ccccc2N1 | 0.39% (inactive)
10 | CCCCN(C(=O)c1ccc([N+](=O)[O-])o1)c1c(N)n(CCCC)c(=O)[nH]c1=O | -0.06% (inactive)
11 | CC(C)CC[C@@H](O)[C@](C)(O)C1CC[C@@]2(O)C3=CC(=O)[C@@H]4C[C@@H](O)[C@@H](O)C[C@]4(C)C3CC[C@]12C (some centres not stated) | 79.3% (active)
12 | CCOC(=O)c1c(C)oc2c1c(C=NCCO)c(O)c1ccccc12 | 0.07% (inactive)
13 | Cc1ccc(C(C(=O)NC(C)(C)C)N(C(=O)c2csnn2)C2CC2)cc1 (configuration not stated) | 34.2% (active)
14 | CC1=C(C#N)C(=O)OC(C)(C)C1 | 0.01% (inactive)
15 | CCCNC(=S)N1CCC(NC(=O)C23CC4CC(CC(C4)C2)C3)CC1 | 0.09% (inactive)
16 | O=C(O)c1cc(-c2ccc(/C=C3/SC(=S)N(Cc4ccccc4)C3=O)o2)ccc1Cl | 0.02% (inactive)
17 | CSc1nnnn1-c1c(C)cc(C)cc1C | 0.04% (inactive)
18 | Cc1ccc(C)c(N2CCN(C(=O)c3cc4ccccn4n3)CC2)c1 | 4.58% (inactive)
19 | N#CC(C(=O)NCc1ccccc1)c1nc2ccccc2nc1N1CCCC1 (configuration not stated) | -0.08% (inactive)
20 | O=C(c1ccccc1)[C@@H]1[C@@H]2C(=O)N(c3ccc(F)cc3)C(=O)[C@@H]2C2CCCN21 (some centres not stated) | 1.82% (inactive)
21 | CN(C)C=Nc1c(Br)cc(Br)c2nonc12 | 16.1% (active)
22 | CCOC(=O)Cc1csc(N(C)C)n1 | 0.08% (inactive)
23 | COC(=O)CNC(=O)COC(=O)c1cc(F)c(F)cc1Cl | 0.55% (inactive)

Row | SMILES | fluorescence artifact activation
24 | COc1cccc(CNC(=O)CN(C)S(=O)(=O)c2ccc3c(c2)c(=O)n(C)c(=O)n3C)c1 | 0.24% (inactive)
25 | N#Cc1c(-c2ccccc2F)cc(C2CC2)nc1SCC(=O)c1cccs1 | 0.28% (inactive)
26 | C[C@H](CO)NC(=O)[C@@H]1C[C@H]1[C@@H](NP(=O)(c1ccccc1)c1ccccc1)c1ccccc1 | 0.29% (inactive)
27 | CCCCCCC(=O)N/N=C/c1ccco1 | 0.06% (inactive)
28 | Cc1ccc(-c2nc(N)n(C(=O)c3cccnc3)n2)cc1 | 57.1% (active)
29 | CCOc1ccc(Cn2nnc(C(=O)NCCc3ccccc3)c2N)cc1 | 40.2% (active)
30 | O=C(Oc1cc2oc(=O)c3c(c2cc1Cl)CCCC3)c1cccs1 | 0.11% (inactive)
31 | Cc1cccc(NC(=O)CSc2nnc(CSc3nc(C)cc(C)n3)n2Cc2ccco2)c1 | 1.92% (inactive)
32 | O=C(Nc1ccc(F)cc1)OCCN1CCN(Cc2ccccc2)CCC1=O | -0.08% (inactive)
33 | CC(=O)c1nnn(-c2nc(N3CCCC3)nc(N(c3ccccc3)c3ccccc3)n2)c1C | 0.23% (inactive)
34 | O=C(NCc1ccco1)C1Cc2ccccc2CN1C(=O)c1ccco1 (configuration not stated) | 1040% (active)
35 | CCCCNC(=O)Nc1nnc(-c2ccccc2)o1 | 0.13% (inactive)
36 | CCN1CCN(C2=CC3=CC(=C(C#N)C#N)CCC3CC2)CC1 (configuration not stated) | 0.47% (inactive)
37 | COc1ccc(-c2csc(N3CCN(c4cc5c(cc4Cl)nc(-c4ccncc4)n5CCOCCO)CC3)n2)cc1 | -0.09% (inactive)
38 | CCOC(=O)c1c(-c2ccccc2)csc1NC(=O)/C(C#N)=C\c1ccc(O)c(OC)c1 | 0.5% (inactive)
39 | CCCC(NC(=O)CCc1c(C)c2cc3c(-c4ccccc4)coc3cc2oc1=O)C(=O)O (configuration not stated) | 35.8% (active)
40 | CN1CCc2c(sc(/N=C/c3cccs3)c2C(N)=O)C1 | -0.06% (inactive)
41 | CC1(C)CC2CC(C)(CN2C(=S)Nc2ccccc2F)C1 (configuration not stated) | 0.69% (inactive)
42 | Cc1c(C(=O)NC2CC2)oc2ccccc12 | 0.04% (inactive)
43 | CS(=O)(=O)Nc1ccc(C2=NN(C(=O)CCCC(=O)O)C(c3cccs3)C2)cc1 (configuration not stated) | 16.5% (active)
44 | CCc1ccc(Nc2n[n+](-c3ccccc3)c(-c3ccc(N(CC)CC)cc3)s2)cc1 | -0.01% (inactive)
45 | COc1cccc(C2C(C#N)=C(N)Oc3cc(C)oc(=O)c32)c1OC (configuration not stated) | 6.53% (inactive)
46 | COc1cc(/C=C/C(=O)c2ccc3c(c2)OCO3)cc(Cl)c1O | 1.66% (inactive)

Row | SMILES | fluorescence artifact activation
47 | CC(C)(C)c1cc(NCc2ccccn2)n2ncc(-c3ccc(Cl)cc3)c2n1 | 0.93% (inactive)
48 | O=C1NC(c2cccc([N+](=O)[O-])c2)Oc2ccccc21 (configuration not stated) | -0.04% (inactive)
49 | COc1ccc(/C(C)=N/N2C(=O)c3ccccc3NC2c2ccc(O)c(OC)c2)cc1 (configuration not stated) | 0.69% (inactive)
50 | CCOC(=O)c1c(NC(=O)CSc2nc3cc(Cl)ccc3c(=O)n2Cc2ccco2)sc(C(=O)N(C)C)c1C | 0% (inactive)
51 | Oc1[nH]c2ccccc2c1N=Nc1cccc(Cl)c1 | 0.77% (inactive)
52 | O=C(COC(=O)c1ccc(O)cc1)Nc1ccc2c(c1)OCCO2 | 13.1% (active)
53 | O=C(Cc1nc2ccccc2[nH]c1=O)c1ccccc1 | 0.01% (inactive)
54 | FC(F)(F)c1cccc(-c2nc(COc3ccc(Cl)cc3Cl)no2)c1 | 2280% (active)
55 | COc1ccc(N=C2NC(=O)S/C2=C\c2ccc(N(C)C)cc2)cc1 | 9.11% (inactive)
56 | Cc1ccc2nc(/C(C#N)=C\c3ccc(N4CCOCC4)o3)[nH]c2c1 | 16.5% (active)
57 | CCCCn1c(N)c(N(CC(C)C)C(=O)Cc2ccc(S(=O)(=O)N3CCOCC3)s2)c(=O)[nH]c1=O | 3.01% (inactive)
58 | CC(C)(C)OC(=O)[C@H](Cc1ccccc1)NC(=O)c1nc[nH]c1C(=O)NCc1ccccc1 | 4.14% (inactive)
59 | COc1cc(C(=O)Nc2ccc(Cl)c(C(F)(F)F)c2)cc(OC)c1OC | 0.1% (inactive)
60 | CCn1c(CNc2ccc(C(=O)O)cc2)nc2ccccc21 | -0.08% (inactive)
61 | Cc1nc(NC(=O)C(Cl)Cl)sc1C(=O)N(C)C | 0.56% (inactive)
62 | O=C1NC2=C(C(=O)CCC2)C(c2ccccc2Cl)N1 (configuration not stated) | 0.2% (inactive)
63 | O=S(=O)(CCN(CCS(=O)(=O)C(F)(F)F)CC1CCCO1)C(F)(F)F (configuration not stated) | 0.02% (inactive)
64 | c1ccc(-c2cn3nc4c(nc3n2)CCCC4)cc1 | 19.1% (active)
65 | Oc1[nH]c2ccc(Br)cc2c1N=Nc1ccc(F)cc1 | 5.56% (inactive)
66 | C/C(=N\NC(=O)c1cc2c(s1)CCC(C)C2)c1ccc[nH]1 (configuration not stated) | 0.04% (inactive)
67 | O=C1CCNc2ccc(-c3ccccc3)cc21 | 0.1% (inactive)
68 | Cc1[nH]c(C)c(S(=O)(=O)N2c3ccccc3CC2C)c1C(=O)N1CCCCC1 (configuration not stated) | 43.6% (active)
69 | CCCCN(C(=O)c1ccc2c(c1)OCCO2)c1c(N)n(CCCC)c(=O)[nH]c1=O | -0.02% (inactive)

Row | SMILES | fluorescence artifact activation
70 | N#C/C(=C\c1c[nH]c2ccccc12)C(=O)Nc1ncc(Cc2ccc(Cl)cc2Cl)s1 | 5.66% (inactive)
71 | O=C(Cc1c(F)cccc1Cl)Nc1nccs1 | 0.01% (inactive)
72 | O=C(Cn1c(=O)c(=O)n(Cc2ccccc2)c2ccc(Cl)cc21)Nc1ccc(F)cc1F | 0.95% (inactive)
73 | Cc1ccc(N=C2NC(=O)/C(=C/c3cccnc3)S2)cc1C | 0.55% (inactive)
74 | CC1CCN(c2ccc3c(c2)S(=O)(=O)c2cccc(C(=O)NC4CCCCC4)c2C3=O)CC1 | 0.04% (inactive)
75 | CC(=O)Nc1ccc(Nc2cc(N(C)C)c3nonc3c2[N+](=O)[O-])cc1 | 33.2% (active)
76 | CC(C)(C)c1ccc(-c2n[nH]c(=S)n2CC2CCCO2)cc1 (configuration not stated) | 34.7% (active)
77 | O=C(O)CN1C(=O)/C(=C\c2cn(CC(=O)N3CCOCC3)c3ccccc23)SC1=S | 4.83% (inactive)
78 | CN(C)c1ccc(/C=C2\N=C(C(C)(C)C)OC2=O)cc1 | 0.15% (inactive)
79 | Cc1ccnc(N2C(=O)c3cccc4c([N+](=O)[O-])ccc(c34)C2=O)c1 | 3.75% (inactive)
80 | O=C1/C(=C/c2cccc(F)c2)Oc2cc(O)ccc21 | -0.06% (inactive)
81 | COC(=O)c1ccc(S(=O)(=O)N2CCC(O)CC2)n1C | 4.73% (inactive)
82 | C[C@@H](C(=O)N1CCNCC1)n1cc(CCCN=C(N)N)nn1 | 29.3% (active)
83 | CCC(CC)c1nc(C#N)c(NC(C)c2ccccc2)o1 (configuration not stated) | 0% (inactive)
84 | Cn1nc(-c2ccccc2)c(C(=O)Nc2ccc(C(F)(F)F)cc2)c1Cl | 5.74% (inactive)
85 | Cc1ccc(NC(=O)C(C)Sc2nnc(C)n2C2CC2)cc1S(=O)(=O)N1CCOCC1 (configuration not stated) | 0.96% (inactive)
86 | COc1ncnc2c1N=C1CC(C)(C)CC(N)=C1S2 | 17.8% (active)
87 | COc1ccc(CNc2nn[nH]n2)cc1OC | 2.6% (inactive)
88 | CC[C@@]1(O)C(=O)OCc2c1cc1n(c2=O)Cc2cc3c(CN(C)C)c(O)ccc3nc2-1 | 6.14% (inactive)
89 | CC1=Nc2ccccc2/C1=C/c1sc(=S)n(-c2cccc(C(=O)O)c2)c1O | 0.55% (inactive)
90 | COc1ccccc1/C=[N+](\[O-])C1SC(=S)N(C)C1(C)C (configuration not stated) | 0.01% (inactive)
91 | COc1ccc(NC(=O)Nc2cccnc2)c(OC)c1 | 0.16% (inactive)
92 | CCN(C(=O)CSc1nnc(COc2ccccc2F)n1N)c1c(N)n(Cc2ccccc2)c(=O)[nH]c1=O | 382% (active)
